Reference: ChEMBL document CHEMBL1158412, “Novel pyridopyrimidine derivatives as inhibitors of stable toxin a (STa) induced cGMP synthesis” (Bioorg Med Chem Lett, 2009)

System: T84
Test: Inhibition of Escherichia coli heat stable toxin A-stimulated cGMP accumulation in human T84 cells at 50 uM pretreated 10 mins before 250 nM toxin challenge measured after 10 mins of induction by ELISA
Type: cell-based
Method in brief: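 T84 cells preincubated 10 min with test compound, then left unstimulated (basal) or stimulated with 250 nM STa for 10 min; cGMP extracted and quantified by ELISA. Each plate included a vehicle control, and percent inhibition was calculated per plate.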
Work on `Cn1c2c(c(=O)n(C)c1=O)C(c1cc(F)cc(C(F)(F)F)c1)C1=C(N2)c2ccccc2C1=O` (centres undefined) yielded an inhibition of 93%. For `Cn1c2c(c(=O)n(C)c1=O)C(c1cccc(F)c1)C1=C(N2)c2ccccc2C1=O` (centres undefined), the inhibition was 63%. In the case of `Cn1c(=O)c2c(-c3cccc(Br)c3)c3c(nc2n(C)c1=O)-c1ccccc1C3=O`, the inhibition is reported as 2%. Compound `CC1=C(C(=O)Nc2nccs2)C(c2cccc(Br)c2)c2c(n(C)c(=O)n(C)c2=O)N1` (centres undefined) has an inhibition of 11%. For `Cn1c2c(c(=O)[nH]c1=O)C(c1cc(F)cc(C(F)(F)F)c1)C1=C(N2)c2ccccc2C1=O` (centres undefined), the inhibition was -6%. In the case of `CC(C)C(=O)N1C2=C(C(=O)c3ccccc32)C(c2ccc(Cl)cc2)c2c1n(C)c(=O)n(C)c2=O` (centres undefined), the inhibition is reported as 22%. For `CC1=C(C(=O)Nc2ccccc2)C(c2cc(C(F)(F)F)cc(C(F)(F)F)c2)c2c(n(C)c(=O)n(C)c2=O)N1` (centres undefined), the inhibition was 22%. Work on `Cn1c2c(c(=O)n(C)c1=O)C(c1cc(F)cc(F)c1)C1=C(N2)c2ccccc2C1=O` (centres undefined) yielded an inhibition of 63%. `Cn1c2c(c(=O)n(C)c1=O)C(c1cccc(C#N)c1)C1=C(N2)c2ccccc2C1=O` (centres undefined) showed an inhibition of 23%. Work on `Cn1c2c(c(=O)n(C)c1=O)C(c1ccc(F)c(F)c1F)C1=C(N2)c2ccccc2C1=O` (centres undefined) yielded an inhibition of 62%. Work on `Cn1c2c(c(=O)n(C)c1=O)C(c1cc(F)cc(F)c1F)C1=C(N2)c2ccccc2C1=O` (centres undefined) yielded an inhibition of 42%. With `Cn1c2c(c(=O)n(C)c1=O)C(c1ccccc1)C1=C(N2)c2ccccc2C1=O` (centres undefined) the inhibition was 7%. `Cn1c2c(c(=O)n(C)c1=O)C(c1cccc(C(F)(F)F)c1)C1=C(N2)c2ccccc2C1=O` (centres undefined) gave an inhibition of 73%. `Cn1c2c(c(=O)n(C)c1=O)C(c1ccc(O)c(O)c1)C1=C(N2)c2ccccc2C1=O` (centres undefined) showed an inhibition of 26%. `Cn1c2c(c(=O)n(C)c1=O)C(c1cccc(Br)c1)C1=C(N2)c2ccccc2C1=O` (centres undefined) showed an inhibition of 86%. `Cn1c2c(c(=O)n(C)c1=O)C(c1cccc(Br)c1)C1=C(CCC1=O)N2` (centres undefined) gave an inhibition of 56%. With `Cn1c2c(c(=O)n(C)c1=O)C(c1ccc(F)c(F)c1F)C1=C(CC(c3ccco3)CC1=O)N2` (centres undefined) the inhibition was -3%. For `Cn1c2c(c(=O)n(C)c1=O)C(c1cccc(C(F)(F)F)c1F)C1=C(N2)c2ccccc2C1=O` (centres undefined), the inhibition was 80%. Work on `O=C1C2=C(Nc3[nH]nc(-c4ccsc4)c3C2c2cc(C(F)(F)F)cc(C(F)(F)F)c2)c2ccccc21` (centres undefined) yielded an inhibition of -2%. Work on `Cn1c2c(c(=O)n(C)c1=O)C(c1cccc(Br)c1)C1=C(CC(c3ccco3)CC1=O)N2` (centres undefined) yielded an inhibition of 2%. In the case of `Cn1c2c(c(=O)n(C)c1=O)C(c1cc(C(F)(F)F)cc(C(F)(F)F)c1)C1=C(N2)c2ccccc2C1=O` (centres undefined), the inhibition is reported as 93%. With `O=C1C2=C(Nc3[nH]c(=O)[nH]c(=O)c3C2c2cc(C(F)(F)F)cc(C(F)(F)F)c2)c2ccccc21` (centres undefined) the inhibition was 56%. For `COc1cc(C2C3=C(Nc4c2c(=O)n(C)c(=O)n4C)c2ccccc2C3=O)ccc1O` (centres undefined), the inhibition was 29%. `Cn1c2c(c(=O)[nH]c1=O)C(c1cccc(Br)c1)C1=C(N2)c2ccccc2C1=O` (centres undefined) showed an inhibition of 1%. `Cn1c2c(c(=O)[nH]c1=O)C(c1cc(C(F)(F)F)cc(C(F)(F)F)c1)C1=C(N2)c2ccccc2C1=O` (centres undefined) gave an inhibition of 19%. With `CC1=C(C(N)=O)C(c2cc(C(F)(F)F)cc(C(F)(F)F)c2)c2c(n(C)c(=O)n(C)c2=O)N1` (centres undefined) the inhibition was 8%.

System: not listed separately
Test: Inhibition of Escherichia coli heat stable toxin A-stimulated cGMP accumulation in human T84 cells pretreated 10 mins before 1 nM toxin challenge measured after 10 mins of induction by ELISA
Type: cell-based
Work on `Cn1c2c(c(=O)n(C)c1=O)C(c1cc(F)cc(C(F)(F)F)c1)C1=C(N2)c2ccccc2C1=O` (centres undefined) yielded an IC50 of 3.4 µM. Work on `Cn1c2c(c(=O)n(C)c1=O)C(c1cccc(Br)c1)C1=C(N2)c2ccccc2C1=O` (centres undefined) yielded an IC50 of 9.6 µM. `Cn1c2c(c(=O)n(C)c1=O)C(c1cc(C(F)(F)F)cc(C(F)(F)F)c1)C1=C(N2)c2ccccc2C1=O` (centres undefined) showed an IC50 of 2.5 µM.
